Data set [1] addresses T1, Muscarinic acetylcholine receptor M4 (Homo sapiens, UniProt P08173).
T1 sequence (P08173 whole entry): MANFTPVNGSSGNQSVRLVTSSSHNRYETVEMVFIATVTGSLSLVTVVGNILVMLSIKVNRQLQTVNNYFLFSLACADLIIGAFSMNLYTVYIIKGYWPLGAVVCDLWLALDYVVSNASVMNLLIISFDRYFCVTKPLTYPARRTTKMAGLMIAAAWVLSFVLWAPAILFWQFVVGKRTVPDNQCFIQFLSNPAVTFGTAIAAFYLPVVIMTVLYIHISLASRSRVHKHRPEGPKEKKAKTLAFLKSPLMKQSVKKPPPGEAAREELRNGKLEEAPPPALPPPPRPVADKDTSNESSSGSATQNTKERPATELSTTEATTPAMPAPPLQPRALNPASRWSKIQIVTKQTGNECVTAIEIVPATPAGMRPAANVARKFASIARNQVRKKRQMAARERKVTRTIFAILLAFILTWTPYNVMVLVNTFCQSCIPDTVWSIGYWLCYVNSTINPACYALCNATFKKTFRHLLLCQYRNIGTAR
Kind of data set: Positive allosteric modulation of human muscarinic acetylcholine M4/Gqi5 receptor expressed in CHO cells in presence of acetylcholine at EC20 concentration by calcium mobilization assay. The class given is functional, cell-based.

Data set [2] concerns the target T2, Muscarinic acetylcholine receptor M4 (Homo sapiens) (UniProt P08173).
T2 sequence (whole entry): T1 sequence (P08173 whole entry)
Kind of data set: Positive allosteric modulation of human muscarinic acetylcholine M4/Gqi5 receptor expressed in CHO cells in presence of acetylcholine at EC20 concentration by calcium mobilization assay relative to control. The format is functional, cell-based. An outline of the steps:
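CHO cells stably expressing human M4 with a chimeric Gq protein were tested by calcium mobilization in the presence of an EC20 fixed concentration of acetylcholine. EC50 values come from concentration-response curves. Efficacy is given as % of the maximal acetylcholine response. Each value is n = 1 independent experiment run in triplicate.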

A short description of data set [3]: Brain to plasma partition coefficient, Kp of the compound in Sprague-Dawley rat at 0.2 mg/kg, iv measured at […]. The class given is ADME, organism-based. The following applies: time 0.25 hrs.
Data set [4] is described as follows: Intrinsic clearance in rat liver microsomes. The conditions noted are these: read-out: CLH.
Data set [5] is described as follows: Intrinsic clearance in human liver microsomes. The following applies: read-out: CLH.
Where [6] appears, read: filed as positive allosteric modulator.

Turning to `Cc1cc(C)c2c(n1)sc1c(NCc3ccc4sccc4c3)ncnc12`, the half-maximal effective concentration (EC50) entry in data set [1] (cho) was “Not Active”.

Take `Cc1cc(C)c2c(n1)sc1c(N3CCCC3)nccc12`: the %max in data set [2] (setting [6]) is 98%. The Kp in data set [3] came out at 37.1. Further, the predicted hepatic clearance in data set [4] is 68 mL/min/kg; in data set [5] it was 19 mL/min/kg.

Regarding `Cc1cc(C)c2c(n1)sc1c(C3CCN(C(=O)C4CC4)CC3)ncnc12`, in data set [2] (setting [6]), the %max came out at 62%.

In the case of `Cc1cc(C)c2c(n1)sc1c(N(C)C)nccc12`, in data set [2] (setting [6]), the %max came out at 82%.

In the case of `Cc1cc(C)c2c(n1)sc1c(NCc3ncc(F)cn3)ncnc12`, the %max in data set [2] amounted to 30%. For the same compound, in data set [1] (read-out: EC50), the EC50 is greater than 10 µM.

In the case of `Cc1cc(C)c2c(n1)sc1c(NC3CC(c4ccncc4)C3)ncnc12` (stereo not given), the %max in data set [2] (setting [6]) was 67%. The EC50 in data set [1] (read-out: EC50) stood at 0.341 µM.

`Cc1cc(C)c2c(n1)sc1c(-c3nccs3)ncnc12`: the %max in data set [2] (setting [6]) came to 62%.

Turning to `Cc1cc(C)c2c(n1)sc1c(NCc3ccc(C(F)(F)F)cn3)ncnc12`, the EC50 entry in data set [1] (cho) is on record as “Not Active”.

As for `COc1ccc(C2CC2Nc2ncnc3c2sc2nc(C)cc(C)c23)cc1` (stereo not given), in data set [2] (setting [6]), the %max was found to be 61%.

Turning to `Cc1cc(C)c2c(n1)sc1c(C3CCOCC3)ncnc12`, the %max in data set [2] (setting [6]) came out at 99%. Besides, the EC50 in data set [1] (read-out: EC50) was 0.152 µM.

On to `Cc1cc(C)c2c(n1)sc1c(C3CCNCC3)ncnc12`, for which, in data set [2] (setting [6]), the %max was 44%.

As for `Cc1cc(C)c2c(n1)sc1c(NCc3ccc(S(C)(=O)=O)cc3)ncnc12`, the %max in data set [2] (setting [6]) is 42%. Also, the Kp in data set [3] is recorded as 0.45. Moreover, the predicted hepatic clearance was 50 mL/min/kg in data set [4] and 12 mL/min/kg in data set [5].

With `Cc1cc(C)c2c(n1)sc1c(NCc3ccc(OC(F)F)cc3)ncnc12`, the %max in data set [2] (setting [6]) was 45%. Moreover, the EC50 in data set [1] (read-out: EC50) is 4.01 µM.

Turning to `Cc1cc(C)c2c(n1)sc1c(C3CC3)ncnc12`, the %max in data set [2] (setting [6]) is 62%.

On to `Cc1cc(C)c2c(n1)sc1c(NCc3ccc4c(c3)COC4)ncnc12`, for which, in data set [2] (setting [6]), the %max is 41%. In addition, in data set [1] (read-out: EC50), the EC50 worked out at 1.14 µM.

For the compound `Cc1cc(C)c2c(n1)sc1c(N3CC4CC4C3)ncnc12` (stereo not given), the %max in data set [2] (setting [6]) came to 75%.

As to `Cc1cc(C)c2c(n1)sc1c(N3CCCC3)ncnc12`, the %max in data set [2] (setting [6]) was 67%. The partition ratio (Kp) in data set [3] turned out to be 5.36. The predicted hepatic clearance is 68 mL/min/kg in data set [4] and 18 mL/min/kg in data set [5].

Turning to `Cc1cc(C)c2c(n1)oc1c(NC3CC3)ncnc12`, in data set [2] (setting [6]), the %max came to 64%.

For the compound `Cc1cc(C)c2c(n1)sc1c(NC3CCCC3)nccc12`, in data set [2] (setting [6]), the %max was determined as 71%.

Consider `Cc1cc(C)c2c(n1)sc1c(NCc3ccc(-n4ccnc4)nc3)ncnc12`, for which the %max in data set [2] amounted to 34%. The EC50 in data set [1] (read-out: EC50) was determined as 1.56 µM.

For `Cc1cc(C)c2c(n1)sc1c(NCc3ccc(C(C)(C)O)cc3)nccc12`, the %max in data set [2] (setting [6]) stood at 101%. In data set [3], this compound yielded a Kp of 2.27. Also, the predicted hepatic clearance is 58 mL/min/kg in data set [4] and 15 mL/min/kg in data set [5].

Consider `Cc1ccc(CNc2ncnc3c2sc2nc(C)cc(C)c23)c(F)c1`, for which the 50% effective concentration (EC50) entry in data set [1] (cho) is on record as “Not Active”.

`Cc1cc(C)c2c(n1)oc1c(N3CCCC3)ncnc12`: the concentration for a half-maximal effect (EC50) entry in data set [1] (cho) is listed as “Not Active”.

As for `Cc1cc(C)c2c(n1)sc1c(NCc3ccc(F)c(Cl)c3)ncnc12`, in data set [1] (cho), the EC50 entry is recorded as “Not Active”.

Take `Cc1cc(C)c2c(n1)sc1c(N3CC4(COC4)C3)ncnc12`: the %max in data set [2] (setting [6]) was found to be 84%. Moreover, the Kp in data set [3] was determined as 4.47. The predicted hepatic clearance in data set [4] was 63 mL/min/kg; in data set [5], 18 mL/min/kg.

`COCC1CN(c2ncnc3c2sc2nc(C)cc(C)c23)C1`: the %max in data set [2] (setting [6]) worked out at 50%.

For `Cc1cc(C)c2c(n1)sc1c(C3CCN(CC4CC4)CC3)ncnc12`, the EC50 entry in data set [1] (cho) is “Not Active”.

Regarding `Cc1cc(C)c2c(n1)oc1c(NCc3ccc(C(C)(C)O)cc3)ncnc12`, in data set [1] (cho), the EC50 entry is listed as “Not Active”.

As for `Cc1cc(C)c2c(n1)oc1c(NC3CN(c4cc(Cl)ncc4Cl)C3)ncnc12`, the %max in data set [2] (setting [6]) was 49%.

For `Cc1cc(C)c2c(n1)sc1c(NC3CCC3)ncnc12`, the %max in data set [2] (setting [6]) is 76%.

As to `Cc1cc(C)c2c(n1)sc1c(NC3CN(c4ncc(C(F)(F)F)cn4)C3)nccc12`, in data set [2] (setting [6]), the %max was determined as 80%.

`Cc1cc(C)c2c(n1)sc1c(NC3CN(c4ncc(C(F)(F)F)cn4)C3)ncnc12`: the %max in data set [2] (setting [6]) came out at 52%.

Regarding `Cc1cc(C)c2c(n1)sc1c(NCc3ccc(CN4CCOCC4)cc3)ncnc12`, the %max in data set [2] (setting [6]) came out at 47%. In data set [1] (read-out: EC50), the EC50 is 1.11 µM.

On to `Cc1cc(C)c2c(n1)sc1c(C3CCN(C(=O)C4(C)CC4)CC3)ncnc12`, for which, in data set [2] (setting [6]), the %max was determined as 72%. In data set [1] (read-out: EC50), the EC50 was determined as 0.234 µM. Besides, in data set [3], the Kp was determined as 0.54. For the same compound, the predicted hepatic clearance in data set [4] was 59 mL/min/kg; in data set [5], 11 mL/min/kg.

For `Cc1cc(C)c2c(n1)oc1c(NC3CCC3)ncnc12`, the %max in data set [2] (setting [6]) was found to be 44%.

On to `Cc1cc(C)c2c(n1)sc1c(N3CC(F)(F)C3)ncnc12`, for which the %max in data set [2] (setting [6]) was 69%.

As to `Cc1cc(C)c2c(n1)sc1c(C)ncnc12`, the %max in data set [2] (setting [6]) was found to be 58%.

On to `Cc1cc(C)c2c(n1)sc1c(NCc3ccc4c(n3)CCC4)ncnc12`, for which, in data set [2], the %max was determined as 30%. For the same compound, the EC50 in data set [1] (read-out: EC50) is 2.56 µM.

Turning to `Cc1cc(C)c2c(n1)sc1c(N3CCC3)ncnc12`, the %max in data set [2] (setting [6]) worked out at 59%. In data set [3], this compound yielded a Kp of 6.49. Moreover, the predicted hepatic clearance in data set [4] is 64 mL/min/kg; in data set [5] it was 20 mL/min/kg.

Take `Cc1cc(C)c2c(n1)sc1c(OCc3ccc(C(C)(C)O)cc3)ncnc12`: in data set [2] (setting [6]), the %max was 40%. Further, the EC50 in data set [1] (read-out: EC50) stood at 8.74 µM.

Take `Cc1cc(C)c2c(n1)sc1c(NCc3ccc(C(C)(C)O)cc3)ncnc12`: the %max in data set [2] (setting [6]) was 76%.

Take `Cc1cc(C)c2c(n1)sc1c(NCc3ccc(OC(F)(F)F)cc3)ncnc12`: the EC50 result in data set [1] (cho) is reported as “Not Active”.

`Cc1cc(C)c2c(n1)sc1c(NCc3cnc(C)nc3)ncnc12`: the %max in data set [2] (setting [6]) worked out at 54%.

`COc1ccc(CNc2nccc3c2sc2nc(C)cc(C)c23)cc1F`: in data set [2] (setting [6]), the %max was found to be 90%.

As to `Cc1cc(C)c2c(n1)sc1c(C3CCN(c4cncc(F)c4)CC3)ncnc12`, the EC50 entry in data set [1] (cho) was “Not Active”.

For the compound `Cc1cc(C)c2c(n1)sc1c(NCc3ccc(C(C)(C)O)cc3F)ncnc12`, in data set [2] (setting [6]), the %max was determined as 74%. In addition, the EC50 in data set [1] (read-out: EC50) turned out to be 2.32 µM.

Regarding `Cc1cc(C)c2c(n1)sc1c(C3CCCCC3)ncnc12`, the %max in data set [2] (setting [6]) is 71%.

In the case of `Cc1cc(C)c2c(n1)oc1c(NC3CN(c4ncc(C(F)(F)F)cn4)C3)ncnc12`, in data set [1] (cho), the EC50 result was “Not Active”.

Consider `COc1ccc(CNc2ncnc3c2oc2nc(C)cc(C)c23)cc1F`, for which, in data set [1] (cho), the EC50 entry was “Not Active”.

As to `Cc1cc(C)c2c(n1)sc1c(NC3CCC3)nccc12`, the %max in data set [2] (setting [6]) turned out to be 90%. The Kp in data set [3] is 10.4. For the same compound, the predicted hepatic clearance was 69 mL/min/kg in data set [4] and 20 mL/min/kg in data set [5].
